DTT redox prof – compounds producing H2O2 with reducing agent – biochemical, NIH compound library profiling, artefact control for MLSCN library redox annotation, primary screen; DTT-dependent redox cycling H2O2, phenol red/HRP absorbance; 100% = 100 µM peroxide control, 0% = buffer; activation, % at 10 µM; 200,000 tested, 0.03% active; AID 878;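 active = activation of at least 50% relative to the plate's high and low controls in the primary single-dose screen; inactive = activation below 50%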;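 note: compound incubated with DTT at 0.8 mM final as the reducing agent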
G6PDH CS – L. mesenteroides G6PDH inhibition counter-screen; Purified L. mesenteroides G6PDH, diaphorase/resazurin coupled fluorescence, 45 min; inhibition, % at 5 µM; 200,000 tested, 0.12% active
Diaphorase inh – counter-screen for diaphorase-based assays: diaphorase inhibitors and chemical oxidizers. diaphorase resazurin-to-resorufin fluorescence, NADH, 16 min; bacterial (C. kluyveri) enzyme, not human. inhibition, % at 20 µM. 190,000 tested, 0.69% active;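 active = primary screen inhibition at 20 µM above a set limit, cut at about 50% in these data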;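 note: plate controls were DMSO with full reaction for no effect and wells lacking NADH for full effect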
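Benchmarks: positive control wells lacking NADH, neutral wells with DMSO only. System: bacterial diaphorase enzyme (C. kluyveri). Input: 0.14 U/mL diaphorase, enzyme working solution. Detection: resorufin fluorescence, excitation 544 nm, emission 590 nm. Times: 16-min room-temperature incubation before reading.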
Diaph act CS – diaphorase activation or chemical reduction counter-screen; AID 1229; activation factor at 20 µM; Diaphorase/resazurin coupled assay, resorufin fluorescence, 16 min; active compounds read high; 1 = vehicle wells, 0 = NADH-free wells; 190,000 tested, 0.005% active;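 active = diaphorase activity raised at least twofold by the compound at 20 µM; inactive = activation factor below 2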
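test system = bacterial diaphorase enzyme (C. kluyveri) | quantity = enzyme 0.07 U/mL final | reagent = NADH substrate 0.114 mM plus resazurin dye 0.1 mM, final | incubation = 16 min enzyme reaction, ambient temperature | buffer or medium = HEPES pH 7.4 buffer with MgCl2 and Tween 20 | signal = fluorescence of resorufin, 544 nm excitation, 590 nm emission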
L major viab – reduces viability of Leishmania major promastigotes; resazurin fluorescence viability; inhibition, % at 10 µM; 200,000 tested, 9% active; AID 1063;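 note: promastigotes grown with compound for 44 hours at 28 °C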
PfGluPho inh – PfG6PD (Plasmodium falciparum) enzyme inhibition. 350,000 tested, 0.78% active. AID 504690. PfGluPho enzyme, NADPH resazurin-diaphorase fluorescence. inhibition, % at 20 µM;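 active = inhibition reaching at least a set limit at 20 µM in the primary screen, cut at about 59% in these data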;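 note: 0% = DMSO wells with substrate and 100% = DMSO wells lacking glucose-6-phosphate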
* marks the source's active call; other numbers are inactive results; . = no result shown. This excerpt belongs to a sample that is enriched for hits. Cut-off read from the data, not from the text of the source, unless noted: active = inhibition above about 50%; inactive = the rest.

SMILES	DTT redox prof	G6PDH CS	Diaphorase inh	Diaph act CS	L major viab	PfGluPho inh
CC(=O)OCCNc1cc(SC(C)C)c2nonc2c1[N+](=O)[O-]	0	-2	52*	0.5	6	-2
CC(C)N=c1scc(-c2cccs2)n1/N=C/c1ccc(O)c(O)c1O	1	-11	66*	0.3	-2	50
O=C(O)CCCCNCc1ccccc1	0	18	-19	1.2	-6	-3
O=C1NC(Nc2nccs2)(C(F)(F)F)C(=O)N1CCc1ccccc1 (stereo not given)	2	6	12	0.9	1	-9
CCOC(=O)C1CCCN(c2ncnc3c2[nH]c2cccc(OC)c23)C1 (stereo not given)	0	-1	12	0.9	76*	.
CCCCOc1ccc(C(O)C(CN2CCOCC2)c2ccccc2)cc1 (stereo not given)	.	.	.	.	.	-5
COc1cccc2[nH]c3c(N4CCCC(C)C4)ncnc3c12 (stereo not given)	0	4	15	0.8	99*	37
CN1CCN(c2cc(-c3ccccc3)nc3cc(-c4ccc(F)cc4)nn23)CC1	0	2	16	0.8	100*	9
CC1(C)CC(=O)C2=C(C1)N=c1s/c(=C/c3ccc(F)c(F)c3)c(=O)n1C2c1ccc(F)cc1 (stereo not given)	-4	-34	17	0.8	100*	1
CN(C)/C(=N\S(=O)(=O)c1ccc(Cl)cc1)c1ccc(F)cc1	.	.	.	.	.	1
O=C(CSc1ncccn1)N/N=C/c1cccc(OC2CSC2)c1	0	8	-2	1	15	14
N#CC(C#N)=C1C=CC=CN1/C(=C\c1ccco1)C(=O)c1ccc(Cl)cc1	0	-6	31	0.7	11	46
Cc1cc(NC(=O)CN2CCN(S(=O)(=O)c3ccc(Cl)cc3)CC2)no1	2	-1	9	0.9	-3	3
CCN(CC)c1ccc(/C=N/NC(=O)c2cccc(S(=O)(=O)Nc3ccccc3OC)c2)c(O)c1	0	-18	19	0.8	100*	-2
COc1ccccc1CNC(=O)[C@H](C)NC(=O)C1CCN(C(=O)[C@@H](N)CCSC)CC1	.	.	.	.	.	-13
CCN(CC#CCC(O)(c1ccccc1)C1CCCC1)C(C)C (stereo not given)	2	8	9	0.9	68*	1
c1ccc(CN2CCC(Nc3nc(-c4cccnc4)nc4ccccc34)CC2)cc1	0	-7	-3	1	98*	-4
COc1ccccc1C(=O)Nc1nnc(SCC(=O)Nc2ccc3c(c2)oc2ccccc23)s1	0	0	14	0.9	96*	4
Cc1ccc(-c2[nH]c(-c3ccc(Cl)cc3)nc2SCC(=O)NCC2CCCO2)cc1 (stereo not given)	-1	12	-4	1	70*	23
Cc1ccc(C(=O)N(Cc2cccnc2)Cc2cc3cc(C)ccc3n3nnnc23)cc1	-1	19	-7	1.1	96*	4
Clc1ccc(OCc2nnc(SCCN3CCCCC3)n2Cc2ccco2)cc1	0	-3	1	1	100*	0
COc1ccc(NC(=O)Nc2ccccc2OC)cc1	0	-4	14	0.9	2	15
COCC(=O)N(C)c1nnc(-c2cnc(C)cn2)s1	2	2	6	0.9	-5	-6
Cc1ccc(S(=O)(=O)N2CCC(N3CCN(C)CC3)CC2)cc1Cl	.	.	.	.	.	-19
O=C(/C=C/c1cccs1)Nc1ccc(N2CCOCC2)c(S(=O)(=O)Nc2ccccc2Cl)c1	0	8	21	0.8	99*	1
c1ccc(-n2c(-c3cccs3)nc3nc4ccccc4nc32)cc1	2	-29	15	0.8	-1	7
O=C(CCl)N(C/C=C/c1ccccc1)c1ccc2c(c1)OCCO2	0	8	8	0.9	76*	8
CCOC(=O)C1C2C=CC3(CN(c4ccccc4CC)C(=O)C13)O2 (stereo not given)	3	.	.	.	-5	0
O=C(O)C1C2C=CC(C2)C1C(=O)NCc1ccc(Cl)c(Cl)c1 (stereo not given)	0	6	9	0.9	53*	1

Bioassay records deposited in PubChem by several laboratories.
